# Reference: ChEMBL document CHEMBL5107946, “SF5- and SCF3-substituted tetrahydroquinoline compounds as potent bactericidal agents against multidrug-resistant persister Gram-positive bacteria” (RSC Med Chem, 2021)
# Activity calls are given as the source filed them.
# How the values were obtained:
# [1] = tested on: Enterococcus faecalis; assay: Antibacterial activity against vancomycin-resistant Enterococcus faecalis ATCC 51575 assessed as bacterial growth inhibition incubated for 18 to 20 hrs by CLSI based broth microdilution assay; format: functional; settings: time 18-20 hrs
# Procedure, shortened: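 CLSI broth microdilution; compounds and control antibiotics made up at 10 mg mL−1 in DMSO (stock), serially diluted 1:2 across the plate. Inoculum adjusted to 0.5 McFarland, then diluted 1:100 into wells. Plates incubated static at 37 °C for 18–20 h before MIC read.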
# [2] = tested on: Staphylococcus aureus; assay: Bactericidal activity against methicillin-resistant Staphylococcus aureus USA300 assessed as reduction in colony forming unit incubated for 20 hrs; format: functional
# Procedure, shortened: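 Follows the broth microdilution MIC plate. 4 μL taken from each well without growth, spotted in duplicate on tryptic soy agar and incubated static at 37 °C for 20 h. MBC taken as the concentration giving 99.9% reduction in CFU.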
# [3] = tested on: Staphylococcus aureus; assay: Bactericidal activity against persister methicillin-resistant Staphylococcus aureus ATCC 33592 assessed as reduction in colony forming unit at 1 x MIC incubated for 6 hrs by Time-kill analysis; format: functional, organism-based
# Procedure, shortened: (§1)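 Stationary-phase (persister) time-kill. Overnight TSB culture diluted 1 in 10 in TSB directly (about 2.92 × 10^6 CFU per mL), with no regrowth step. Exposed at 1× or 4× MIC in triplicate at 37 °C. Samples taken at 0, 2, 4 and 6 h, serially diluted in PBS, plated on TSA in duplicate and incubated 18–24 h.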
# [4] = tested on: Staphylococcus aureus; assay: Bactericidal activity against persister methicillin-resistant Staphylococcus aureus ATCC 33592 assessed as reduction in colony forming unit at 4 x MIC incubated for 6 hrs by Time-kill analysis; format: functional, organism-based; procedure, shortened: as §1
# [5] = tested on: Staphylococcus aureus; assay: Antibacterial activity against methicillin-resistant Staphylococcus aureus USA300 assessed as fold increase in MIC incubated for 30 days by resistance development based broth microdilution assay; format: functional; settings: time 30 day
# Procedure, shortened: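 Multi-step resistance selection over 30 days. MIC determined first. Each day, 5 μL from the turbid well just below the MIC was diluted 1:1000 in CA-MHB and used as inoculum for the next broth microdilution MIC. Resistance defined as a rise of more than four-fold over the starting MIC.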
# [6] = tested on: Cell membrane; assay: Induction of cell membrane permeability in Staphylococcus aureus ATCC 25923 at 1 ug/ml incubated for […] by Sytox green based fluorescence method; settings: dose 1.0 µg/ml
# Procedure, shortened: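 Exponential-phase cells (OD600 0.2–0.3) washed three times in PBS and resuspended in PBS + 10% TSB. Sytox green added to 5 μM final and equilibrated 15–30 min in the dark. Fluorescence (ex 504/em 522 nm) read for 10 min baseline, then every 3 min for 3 h after addition. Run in triplicate; 1% Triton X-100 as positive control.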
# [7] = tested on: Cell membrane; assay: Induction of cell membrane disruption in Staphylococcus aureus ATCC 25923 at 4 ug/ml incubated for 4 hrs by scanning electron microscopy; settings: dose 4.0 µg/ml
# Procedure, shortened: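 Cells grown overnight in TSB, diluted 1:100 and grown to OD600 0.4, then treated for 4 h; bithionol 10 μg mL−1 as positive control, DMSO as negative control. Fixed in chilled 2.5% glutaraldehyde in 0.1 M cacodylate, post-fixed in 1% OsO4, ethanol-dehydrated, dried with HMDS and platinum-coated. Imaged at 5 kV.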
# [8] = tested on: Erythrocyte; assay: Cytotoxicity against human RBC at 20 ug/ml incubated for 30 mins by spectrophotometric method; format: toxicity, cell-based; settings: 0.5 h, dose 20 µg/ml
# Procedure, shortened: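 Hemolysis of 5% human RBCs exposed to compound at 5–20 μg mL−1 for 30 min at 37 °C. Intact cells were pelleted by centrifugation and supernatant absorbance read at 540 nm. Values are percent of 1% Triton X-100 lysis, with DMSO as negative control. Triplicate.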
# [9] = tested on: Enterococcus faecium; assay: Bactericidal activity against vancomycin-resistant Enterococcus faecium ATCC 700221 assessed as reduction in colony forming unit incubated for 20 hrs; settings: ATCC 700221, 20 h
compound,measurement,setting,value
FC(F)(F)c1n[nH]cc1[C@@H]1Nc2ccc(S(F)(F)(F)(F)F)cc2[C@H]2[C@@H]3CC[C@@H](C3)[C@H]21,MIC,[1],4 mg/L
same,MBC,[2],8 mg/L
same,Activity,[3],Active
same,Activity,[4],Active
same,fold change (FC),[5],1
same,Activity,[6],Active
same,Activity,[7],Active
same,Activity,[8],Non-Toxic
same,MBC,[9],4 mg/L
